From ChEMBL document CHEMBL1145999, “Synthesis and Ca2+-mobilizing activity of purine-modified mimics of adenophostin A: a model for the adenophostin-Ins(1,4,5)P3 receptor interaction” (J Med Chem, 2003) come the findings set out here.

Assay [1] is described as follows: Hill coefficient was determined. Format: functional. The procedure, abridged: (§1)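 Permeabilized rat hepatocytes loaded with 45Ca2+ to steady state for 5 min at 37 °C in cytosol-like medium (pH 7.0, free Ca2+ 200 nM) with ATP 1.5 mM, creatine phosphate/creatine phosphokinase and FCCP 10 µM. Thapsigargin 1.25 µM added; 30 s later, agonist for 60 s; store 45Ca2+ measured by rapid filtration. Four-parameter logistic fit gave maximal response, EC50, Hill slope. Means ± SEM.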

The species entered for assay [2] is Rattus norvegicus. In words: The % of actively accumulated [Ca2+] released by a maximally effective concentration of the compound. Format: functional. The procedure, abridged: as §1
The species entered for assay [3] is Rattus norvegicus. In words: Potency for [Ca2+] release in rat hepatocytes with respect to compound 2. To be noted: Hepatocyte.
Assay [4] is filed under the species Rattus norvegicus. In words: Effective concentration causing half-maximal [Ca2+] release in rat hepatocytes. Particulars: Hepatocyte. Format: functional. An outline of the steps: as §1

SMILES strings stand for the structures.

Regarding `Nc1ncnc2c1ncn2C1O[C@H](CO)[C@H](O[C@@H]2OC(CO)[C@H](OP(=O)(O)O)C(OP(=O)(O)O)[C@@H]2O)[C@@H]1OP(=O)(O)O` (some centres not stated), the Hill slope (in general, a measure of the steepness of the concentration-response curve) in assay [1] was found to be 2.4. Besides, the Max response in the assay filed under Rattus norvegicus [2] is 35%. In addition, in the assay filed under Rattus norvegicus [3], the relative potency worked out at 1. Further, in the assay listed under Rattus norvegicus [4], the midpoint of the response, the EC50, lay at 0.014 µM.
Take `COc1ncnc2c1ncn2C1O[C@H](CO)[C@H](O[C@@H]2OC(CO)[C@H](OP(=O)(O)O)C(OP(=O)(O)O)[C@@H]2O)[C@@H]1OP(=O)(O)O` (some centres not stated): the Hill slope in assay [1] was 3.8. The Max response in the assay listed under Rattus norvegicus [2] came to 34%. The relative potency in the assay listed under Rattus norvegicus [3] worked out at 0.57. Moreover, it took 0.019 µM to reach a half-maximal effect in the assay filed under Rattus norvegicus [4] (EC50).
As for `O=P(O)(O)OC1[C@@H](OP(=O)(O)O)C(CO)O[C@@H](O[C@@H]2[C@H](OP(=O)(O)O)C(n3cnc4c(NC5CCCC5)ncnc43)O[C@@H]2CO)[C@H]1O` (some centres not stated), the Hill slope in assay [1] stood at 2.2. In addition, the Max response in the assay listed under Rattus norvegicus [2] was 35%. In addition, in the assay listed under Rattus norvegicus [3], the relative potency came to 0.77. Further, the EC50 (as a rule, the concentration that produces a half-maximal response) in the assay listed under Rattus norvegicus [4] stood at 0.013 µM.
Turning to `CNc1ncnc2c1ncn2C1O[C@H](CO)[C@H](O[C@@H]2OC(CO)[C@H](OP(=O)(O)O)C(OP(=O)(O)O)[C@@H]2O)[C@@H]1OP(=O)(O)O` (some centres not stated), the Hill slope in assay [1] turned out to be 2.1. For the same compound, the Max response in the assay listed under Rattus norvegicus [2] is reported as 37%. Further, the relative potency in the assay listed under Rattus norvegicus [3] was 0.8. This compound also gave a 50% effective concentration (EC50) in the assay filed under Rattus norvegicus [4] of 0.013 µM.
Taken in the same sequence, the figures for `O=P(O)(O)OC1[C@@H](OP(=O)(O)O)C(CO)O[C@@H](O[C@@H]2[C@H](OP(=O)(O)O)C(n3cnc4c(NC5CCCCC5)ncnc43)O[C@@H]2CO)[C@H]1O` (some centres not stated) were 2.3, 45%, 0.56 and 0.025 µM.
`CN(C)c1ncnc2c1ncn2C1O[C@H](CO)[C@H](O[C@@H]2OC(CO)[C@H](OP(=O)(O)O)C(OP(=O)(O)O)[C@@H]2O)[C@@H]1OP(=O)(O)O` (some centres not stated): in assay [1], the Hill slope was 2.1. In addition, the Max response in the assay listed under Rattus norvegicus [2] was determined as 39%. The compound further yielded a relative potency in the assay listed under Rattus norvegicus [3] of 0.82. The same compound registered an EC50 in the assay filed under Rattus norvegicus [4] of 0.019 µM.
Regarding `O=P(O)(O)O[C@@H]1[C@H](O)[C@H](O)[C@@H](OP(=O)(O)O)[C@H](OP(=O)(O)O)[C@H]1O` [INS(1,4,5)P3], in assay [1], the Hill slope was determined as 2.3. For the same compound, the Max response in the assay listed under Rattus norvegicus [2] was found to be 35%. The compound further came in with a relative potency in the assay listed under Rattus norvegicus [3] of 0.08. Also, in the assay filed under Rattus norvegicus [4], a half-maximal response (EC50) required 0.185 µM.
`CNc1nc(OC)nc2c1ncn2C1O[C@H](CO)[C@H](O[C@@H]2OC(CO)[C@H](OP(=O)(O)O)C(OP(=O)(O)O)[C@@H]2O)[C@@H]1OP(=O)(O)O` (some centres not stated) showed a Hill slope in assay [1] of 8.8. Also, the Max response in the assay filed under Rattus norvegicus [2] amounted to 34%. Besides, the relative potency in the assay listed under Rattus norvegicus [3] stood at 0.17. The compound also displayed an EC50 in the assay listed under Rattus norvegicus [4] of 0.082 µM.
